From publication PMC11245987 (Computational and Structural Biotechnology Journal, 2024)
Blank lines part the entries; values can stand above or below the molecule they belong to.

What was measured:
[1] = target: T1, CTSL (Homo sapiens, UniProt P07711); assay: CTSL activity test, cell-free system; assay type: biochemical; details: for inhibition at 100 µM: read-out: inhibition of CTSL
[2] = target: T1, CTSL; assay: Enzyme kinetics of CTSL; assay type: biochemical; details: for inhibition mechanism: 6.25 µM to 100 µM, both Km and Vmax decreased
Procedure, shortened: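 A standard-curve conversion factor turned signal into velocity. Values were corrected by subtracting the […] and fitted to Michaelis-Menten. Lineweaver–Burk plots gave the inhibition mechanism. Mean ± SEM.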

T1 sequence (P07711 114-288 limits assumed): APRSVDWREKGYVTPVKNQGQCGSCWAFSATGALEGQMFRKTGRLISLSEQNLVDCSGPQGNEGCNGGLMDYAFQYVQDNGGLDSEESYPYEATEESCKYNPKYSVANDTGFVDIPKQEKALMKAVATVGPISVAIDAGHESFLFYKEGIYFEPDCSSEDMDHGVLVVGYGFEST
T1 sequence (P07711 292-333 limits assumed): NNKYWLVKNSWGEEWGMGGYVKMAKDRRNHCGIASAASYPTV

SMILES: COc1cc(O)c(C(=O)/C=C/c2ccccc2)c(OC)c1 [Flavokawain B]
inhibition at 100 µM [1]: > 90%

SMILES: Cc1c(O)c(C)c2c(c1O)C(=O)C[C@@H](c1ccc(O)cc1)O2 [Farrerol]
inhibition at 100 µM [1]: > 90%

SMILES: CC1=CC(=O)c2c(O)cccc2C1=O [Plumbagin]
IC50 [1]: 31.3 µM
inhibition at 100 µM [1]: > 90%
inhibition mechanism [2]: uncompetitive inhibition mechanism
Vmax ([2]; inhibitor 6.25 μM): 321.7 ± 13.9 Rlu/min
Vmax ([2]; inhibitor 12.5 μM): 277.5 ± 15.6 Rlu/min
Vmax ([2]; inhibitor 25 μM): 270.5 ± 11.2 Rlu/min
Vmax ([2]; inhibitor 50 μM): 216.8 ± 20.5 Rlu/min
Vmax ([2]; inhibitor 100 μM): 12.3 ± 2.4 Rlu/min

SMILES: COc1cc(O)cc(O)c1C(=O)/C=C/c1ccccc1 [(E)-Cardamonin]
inhibition at 100 µM [1]: > 90%

SMILES: CC1(C)CCC2=C(O1)c1ccccc1C(=O)C2=O [Beta-Lapachone]
IC50 [1]: 9.6 µM
inhibition at 100 µM [1]: > 90%
inhibition mechanism [2]: uncompetitive inhibition mechanism
Vmax ([2]; inhibitor 6.25 μM): 194.8 ± 9.2 Rlu/min
Vmax ([2]; inhibitor 12.5 μM): 181.3 ± 32.9 Rlu/min
Vmax ([2]; inhibitor 25 μM): 136.9 ± 27.6 Rlu/min
Vmax ([2]; inhibitor 50 μM): 103.1 ± 2.2 Rlu/min
Vmax ([2]; inhibitor 100 μM): 39.9 ± 0.2 Rlu/min

SMILES: O=C(/C=C/c1ccc(O)cc1)c1c(O)cc(O)cc1O [Naringenin chalcone]
inhibition at 100 µM [1]: > 90%

Next, values leading:

inhibition at 100 µM [1]: > 90%
SMILES: O=C(N[C@H](COC(=O)[C@H](Cc1ccccc1)NC(=O)c1ccccc1)Cc1ccccc1)c1ccccc1 [Asperphenamate]

inhibition at 100 µM [1]: > 90%
SMILES: O=CCc1ccccc1 [Phenylacetaldehyde]
